# Reference: ChEMBL document CHEMBL4308847, “Discovery, Structure-Activity Relationship, and Biological Characterization of a Novel Series of 6-((1 H-Pyrazolo[4,3- b]pyridin-3-yl)amino)-benzo[ d]isothiazole-3-carboxamides as Positive Allosteric Modulators of the Metabotropic Glutamate Receptor 4 (mGlu4)” (J Med Chem, 2018)
# Assays:
# [1] = molecular target: T1, Metabotropic glutamate receptor 4 (Homo sapiens, UniProt Q14833); experiment: (§1) Positive allosteric modulation of human mGlu4 receptor expressed in CHO cells co-expressing Gqi5 assessed as increase in glutamate-induced calcium mobilization preincubated for 142 secs followed by EC20 glutamate addition and measured after 147 secs by Fluo-4-AM dye based fluorescence assay relative to control; format: functional, cell-based
# Method in brief: (§2)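 CHO cells expressing human mGlu4 and Gqi5, plated at 30,000 cells/well and grown overnight at 37 °C, 5% CO2. Cells were loaded with 1 μM Fluo-4 AM for 45 min at 37 °C in HBSS/20 mM HEPES/2.5 mM probenecid. Compounds were run as 10-point, 1:3 dilution series. After 142 s, EC20 glutamate was added; 147 s later, EC80 glutamate. Fluorescence was normalized to the maximal glutamate response. EC50 and %Glu Max were fitted by four-parameter logistic, with maximum normalized to PHCCC.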
# [2] = molecular target: T1, Metabotropic glutamate receptor 4; experiment: as §1, with “subsequent EC80 glutamate addition” for “measured”, “assay” for “assay relative to control”; format: functional, cell-based; method in brief: as §2
# [3] = Fraction unbound in rat plasma after 4 hrs by equilibrium dialysis method; format: ADME, cell-free
# [4] = Fraction unbound in human plasma after 4 hrs by equilibrium dialysis method; format: ADME, cell-free
# [5] = Intrinsic clearance in rat liver microsomes at 1 uM preincubated for 5 mins followed by NADPH addition measured up to 45 mins by LC-MS/MS analysis; format: ADME, Microsome; conditions: read-out: CLH
# Method in brief: (§3)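 Intrinsic and predicted hepatic clearance derived from liver microsome incubations.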
# [6] = Intrinsic clearance in human liver microsomes at 1 uM preincubated for 5 mins followed by NADPH addition measured up to 45 mins by LC-MS/MS analysis; format: ADME, Microsome; conditions: read-out: CLH; method in brief: as §3
# Cytochrome P450 1A2 = molecular target: T2, Cytochrome P450 1A2 (Homo sapiens, UniProt P05177); experiment: Inhibition of CYP1A2 in human liver microsomes using phenacetin as substrate preincubated for 15 mins followed by substrate addition and measured after 8 mins by LC-MS/MS analysis; format: ADME
# T2 sequence (P05177 whole entry): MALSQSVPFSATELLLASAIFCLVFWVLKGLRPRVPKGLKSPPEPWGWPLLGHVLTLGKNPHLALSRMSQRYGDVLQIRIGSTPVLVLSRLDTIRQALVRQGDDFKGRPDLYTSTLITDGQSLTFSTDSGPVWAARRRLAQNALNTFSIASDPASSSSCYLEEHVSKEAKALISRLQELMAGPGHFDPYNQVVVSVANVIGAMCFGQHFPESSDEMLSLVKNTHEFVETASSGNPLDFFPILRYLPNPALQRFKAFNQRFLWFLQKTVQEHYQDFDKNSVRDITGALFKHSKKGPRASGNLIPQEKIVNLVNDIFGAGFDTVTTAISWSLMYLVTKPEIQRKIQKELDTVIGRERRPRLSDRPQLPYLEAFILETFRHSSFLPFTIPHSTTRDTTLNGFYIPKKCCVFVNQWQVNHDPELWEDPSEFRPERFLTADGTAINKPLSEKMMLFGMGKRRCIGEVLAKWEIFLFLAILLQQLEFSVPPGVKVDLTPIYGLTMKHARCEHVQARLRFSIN
# Method in brief: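 IC50 for CYP1A2 inhibition determined in human liver microsomes using specific probe substrate-metabolite pairs.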
# [7] = Clearance in rat administered as iv cassette dose; format: ADME, organism-based; conditions: in vivo
# Method in brief: (§4)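 IV cassette in male Sprague-Dawley rats (~300 g, n = 1 per experiment), cannulated in carotid artery and jugular vein and acclimated about one week. Plasma clearance, Vss, t1/2 and MRT were derived.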
# [8] = molecular target: Metabotropic glutamate receptor 4 (Rattus norvegicus, UniProt P31423); experiment: (§5) Positive allosteric modulation of rat mGlu4 receptor expressed in HEK cells co-expressing GIRK1/2 assessed as increase in glutamate-induced thallium flux preincubated for 140 secs followed by glutamate addition and measured after 2.5 mins by FluoZin-2-AM dye based fluorescence assay; format: cell-based
# Method in brief: (§6)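 HEK cells co-expressing rat mGlu4 and GIRK1/2 were loaded for 1 h at room temperature with FluoZin-2 AM (330 nM final) in HBSS/20 mM HEPES pH 7.4. Compound was incubated 140 s, then thallium buffer with or without agonist was added. Reading continued for 2.5 min at room temperature. Potency was fitted by four-parameter logistic.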
# [9] = Half life in rat administered as iv cassette dose; format: ADME, organism-based; conditions: in vivo; method in brief: as §4
# [10] = molecular target: Metabotropic glutamate receptor 4 (Rattus norvegicus) (UniProt P31423); experiment: as §5, with “assay relative to control” for “assay”; format: cell-based; method in brief: as §6
# Chain of Metabotropic glutamate receptor 4 (Rattus norvegicus) (P31423 whole entry): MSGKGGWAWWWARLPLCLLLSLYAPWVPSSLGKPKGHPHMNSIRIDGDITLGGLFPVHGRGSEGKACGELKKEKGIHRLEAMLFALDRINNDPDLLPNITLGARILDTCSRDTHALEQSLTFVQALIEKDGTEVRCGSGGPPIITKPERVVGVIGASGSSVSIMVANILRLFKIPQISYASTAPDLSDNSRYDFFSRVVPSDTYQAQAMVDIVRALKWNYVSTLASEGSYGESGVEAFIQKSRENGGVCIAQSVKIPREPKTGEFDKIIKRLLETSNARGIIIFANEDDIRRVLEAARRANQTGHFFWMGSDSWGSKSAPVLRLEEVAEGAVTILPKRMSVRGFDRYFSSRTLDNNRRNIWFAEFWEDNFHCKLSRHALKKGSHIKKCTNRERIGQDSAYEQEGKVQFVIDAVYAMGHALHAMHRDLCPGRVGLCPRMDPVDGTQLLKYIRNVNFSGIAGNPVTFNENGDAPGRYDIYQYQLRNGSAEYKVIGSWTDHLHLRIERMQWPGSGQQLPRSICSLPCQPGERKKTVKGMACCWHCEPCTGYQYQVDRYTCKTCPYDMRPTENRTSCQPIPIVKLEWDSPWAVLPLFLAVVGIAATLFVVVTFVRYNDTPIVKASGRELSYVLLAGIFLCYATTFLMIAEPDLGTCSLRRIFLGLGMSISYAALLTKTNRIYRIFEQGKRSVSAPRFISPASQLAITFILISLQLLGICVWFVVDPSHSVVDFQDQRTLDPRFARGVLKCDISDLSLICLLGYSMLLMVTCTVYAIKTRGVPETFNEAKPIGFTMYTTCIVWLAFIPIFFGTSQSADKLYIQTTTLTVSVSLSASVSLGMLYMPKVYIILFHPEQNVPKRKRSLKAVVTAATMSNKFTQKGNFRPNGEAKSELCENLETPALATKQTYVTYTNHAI
# T1 sequence (Q14833 whole entry): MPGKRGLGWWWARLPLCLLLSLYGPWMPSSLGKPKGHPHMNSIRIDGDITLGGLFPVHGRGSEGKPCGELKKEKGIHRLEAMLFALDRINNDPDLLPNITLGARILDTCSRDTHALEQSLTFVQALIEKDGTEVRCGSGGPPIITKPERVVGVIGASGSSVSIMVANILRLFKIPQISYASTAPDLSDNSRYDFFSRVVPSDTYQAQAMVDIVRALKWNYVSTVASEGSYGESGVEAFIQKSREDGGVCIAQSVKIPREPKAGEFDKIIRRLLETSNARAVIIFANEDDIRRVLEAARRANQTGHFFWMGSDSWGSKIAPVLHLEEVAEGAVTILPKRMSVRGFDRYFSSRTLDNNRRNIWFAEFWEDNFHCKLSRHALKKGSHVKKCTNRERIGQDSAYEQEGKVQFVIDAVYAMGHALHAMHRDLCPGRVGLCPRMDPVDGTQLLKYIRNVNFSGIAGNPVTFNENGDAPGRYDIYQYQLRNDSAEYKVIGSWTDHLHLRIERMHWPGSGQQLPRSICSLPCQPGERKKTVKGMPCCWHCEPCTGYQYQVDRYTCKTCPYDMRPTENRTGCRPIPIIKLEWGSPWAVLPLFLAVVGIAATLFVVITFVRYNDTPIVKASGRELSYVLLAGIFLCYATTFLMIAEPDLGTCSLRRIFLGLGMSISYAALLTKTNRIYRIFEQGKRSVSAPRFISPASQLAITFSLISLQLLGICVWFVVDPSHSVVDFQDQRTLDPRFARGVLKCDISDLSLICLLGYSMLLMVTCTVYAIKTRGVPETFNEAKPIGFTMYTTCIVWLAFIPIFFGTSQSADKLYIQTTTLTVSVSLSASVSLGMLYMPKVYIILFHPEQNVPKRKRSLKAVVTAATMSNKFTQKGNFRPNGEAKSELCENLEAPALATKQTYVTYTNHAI
# Chain of Metabotropic glutamate receptor 4 (Rattus norvegicus, UniProt P31423) (P31423 whole entry): as the sequence (P31423 whole entry) above
%max [1] [%],EC50 [2] [nM],fraction unbound at 4 h [3],fraction unbound at 4 h [4],CLint scaled at 1 µM [5] [mL/min/kg],CLint scaled at 1 µM [6] [mL/min/kg],IC50 (Cytochrome P450 1A2) [nM],clearance [7] [mL/min/kg],EC50 [8] [nM],half-life [9] [h],%max [10] [%],Fu ([3]; 4 h),Fu ([4]; 4 h),Compound
106,98,–,–,–,–,–,–,–,–,–,–,–,CCC(CC)c1noc2cc(Nc3n[nH]c4nccnc34)ccc12
77,40,0.03,0.035,127,35.4,–,–,–,–,–,–,–,CCc1nsc2cc(Nc3n[nH]c4cccnc34)ccc12
74,759,–,–,–,–,–,–,–,–,–,–,–,CC(C)(C)Cc1nsc2cc(Nc3n[nH]c4ncccc34)ccc12
68.9,1300,0.022,0.016,86.9,7.3,1100,43.2,542,1.33,84.8,–,–,CC(C)(C)Cc1noc2cc(Nc3n[nH]c4cccnc34)ccc12
54,219,0.044,0.054,39.3,23.6,500,–,190,–,121,–,–,Cc1noc2ccc(Nc3n[nH]c4ncc(F)cc34)cc12
70,22.9,–,–,–,–,–,–,–,–,–,–,–,Cc1noc2c(F)cc(Nc3n[nH]c4nccnc34)cc12
97,525,–,–,–,–,–,–,–,–,–,–,–,CCC(CC)c1noc2cc(Nc3n[nH]c4ncccc34)ccc12
44,324,0.034,0.013,229,60,–,–,–,–,–,–,–,CC1CN(C(=O)c2nsc3cc(Nc4n[nH]c5cccnc45)ccc23)CC(C)O1 (stereo not given)
57,102,–,–,–,–,–,–,–,–,–,–,–,CCc1nsc2cc(Nc3n[nH]c4ncccc34)ccc12
58.8,678,0.017,0.003,11,24.6,500,27.8,1600,1.51,83.8,–,–,CC(F)(F)c1noc2cc(Nc3n[nH]c4cccnc34)ccc12
70,269,–,–,–,–,–,–,–,–,–,–,–,CC(C)(C)Cc1nsc2cc(Nc3n[nH]c4cccnc34)ccc12
62,275,0.059,0.077,172,44.3,–,–,–,–,–,–,–,O=C(c1nsc2cc(Nc3n[nH]c4cccnc34)ccc12)N1CCOCC1
111,–,–,–,–,–,–,–,–,–,–,–,–,O=C(C1CC1)N1CCC(c2nsc3cc(Nc4n[nH]c5cccnc45)ccc23)CC1
91,75.9,0.058,0.062,31.8,14.8,< 100,–,95.5,–,105,–,–,Cc1noc2ccc(Nc3n[nH]c4cccnc34)cc12
80,398,–,–,–,–,–,–,–,–,–,–,–,CC1CCN(C(=O)c2nsc3cc(Nc4n[nH]c5cccnc45)ccc23)CC1
92,331,–,–,–,–,–,–,–,–,–,–,–,O=C(c1nsc2cc(Nc3n[nH]c4cccnc34)ccc12)N1CCC(F)(F)C1
86,1860,–,–,–,–,–,–,–,–,–,–,–,Cc1noc2cc(Nc3n[nH]c4cccnc34)ccc12
102,708,–,–,–,–,–,–,–,–,–,–,–,c1cnc2c(Nc3ccc4c(C5CCC5)noc4c3)n[nH]c2n1
92,129,0.019,0.009,488,84.2,1000,–,–,–,–,–,–,CCC(CC)c1noc2cc(Nc3n[nH]c4cccnc34)ccc12

%max [1] [%],EC50 [2] [nM],fraction unbound at 4 h [3],fraction unbound at 4 h [4],CLint scaled at 1 µM [5] [mL/min/kg],CLint scaled at 1 µM [6] [mL/min/kg],IC50 (Cytochrome P450 1A2) [nM],clearance [7] [mL/min/kg],EC50 [8] [nM],half-life [9] [h],%max [10] [%],Fu ([3]; 4 h),Fu ([4]; 4 h),Compound
60,2400,–,–,–,–,–,–,–,–,–,–,–,c1cnc2[nH]nc(Nc3ccc4c(C5CCCC5)noc4c3)c2c1
64,324,–,–,–,–,–,–,–,–,–,–,–,CC(C)(C)c1nsc2cc(Nc3n[nH]c4cccnc34)ccc12
54,105,0.011,0.013,189,40.2,> 30000,–,158,–,112,–,–,CC(C)(C)Cc1nsc2cc(Nc3n[nH]c4nccnc34)cnc12
79,–,0.039,0.042,21,15.8,21700,–,166,–,98.9,–,–,CC(=O)N1CCC(c2nsc3cc(Nc4n[nH]c5cccnc45)ccc23)CC1
98,1050,–,–,–,–,–,–,–,–,–,–,–,CC(C)(O)c1nsc2cc(Nc3n[nH]c4cccnc34)ccc12
84,2820,–,–,–,–,–,–,–,–,–,–,–,CC(C)(C)Cc1noc2cc(Nc3n[nH]c4ncccc34)ccc12
50,794,–,–,–,–,–,–,–,–,–,–,–,FC(F)(F)c1nsc2cc(Nc3n[nH]c4ncccc34)ccc12
72,1350,0.037,0.027,204,69.9,< 100,–,–,–,–,–,–,CCc1noc2cc(Nc3n[nH]c4cccnc34)ccc12
63,447,–,–,–,–,–,–,–,–,–,–,–,CC1CC(C)CN(C(=O)c2nsc3cc(Nc4n[nH]c5cccnc45)ccc23)C1 (stereo not given)
92,117,–,–,–,–,–,–,–,–,–,–,–,CCCC(C)c1noc2cc(Nc3n[nH]c4cccnc34)ccc12 (stereo not given)
76,81,0.014,0.009,176,28.9,400,–,–,–,–,–,–,c1cnc2c(Nc3ccc4c(C5CC5)nsc4c3)n[nH]c2c1
54,> 10000,–,–,–,–,–,–,–,–,–,–,–,CCc1noc2ccc(Nc3n[nH]c4ncccc34)cc12
84,–,–,–,1080,27.5,> 30000,–,–,–,–,Nd(Unstable),Nd(Unstable),FC1(F)CCN(Cc2nsc3cc(Nc4n[nH]c5cccnc45)cnc23)CC1
53,813,–,–,–,–,–,–,–,–,–,–,–,CC(C)Cc1noc2cc(Nc3n[nH]c4cccnc34)ccc12
51,74,0.016,0.006,277,24.7,22100,–,–,–,–,–,–,CC(C)(C)Cc1nsc2cc(Nc3n[nH]c4cccnc34)cnc12
23,575,–,–,–,–,–,–,–,–,–,–,–,CC(C)c1noc2cc(Nc3n[nH]c4cccnc34)ccc12
73,68,0.008,0.012,59.4,41.2,700,–,–,–,–,–,–,c1cnc2c(Nc3ccc4c(C5CC5)nsc4c3)n[nH]c2n1
87.6,723,0.007,0.01,398,30.7,1200,62.1,680,1.67,97.9,–,–,c1cnc2c(Nc3ccc4c(C5CCCC5)noc4c3)n[nH]c2c1
88,851,0.016,0.026,1220,83.2,1800,–,–,–,–,–,–,c1cnc2c(Nc3ccc4c(C5CCC5)noc4c3)n[nH]c2c1
